Screens: PubChem BioAssay, several laboratories
Compounds with a hit are over-represented: about 3.1% of the library has one in this group of screens.
MEKK2mut PB1 HTS: signal of MEK5 binding to mutant human MEKK2 PB1 domain | 290,000 compounds, 0.35% hits | bead flow cytometry, Alexa488-MEK5 binding to MEKK2 mutant | percent response, % at 10 µM; in the data active = percent response above about 24%, passing the limit was not always enough
MEKK3 PB1 HTS: MEKK3-MEK5 PB1 interaction, increase or decrease; Q99759; bead-based flow cytometry, Alexa488-MEK5 binding to MEKK3; actives lie on both sides; 0 = blocked by unlabeled MEK5, 100 = vehicle; binding response (% of control), % at 10 µM; 290,000 compounds, 1.4% hits; AID 1529;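 active = binding response more than 3 SD above or below the average of its plate-row segment, actives on both sides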;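 also: Alexa488 bead fluorescence after subtracting the streptavidin-only scavenger bead signal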
MEKK2wt PB1 HTS: raises or lowers MEK5 binding to wildtype human MEKK2 PB1 domain | AID 1531 | 290,000 compounds, 1.1% hits | bead flow cytometry, Alexa488-MEK5 binding to MEKK2 WT; actives lie on both sides | binding response (% of control), % at 10 µM; in the data active = binding response below about 67% or above about 130%
PREPL inh: inhibits the human prolyl oligopeptidase-like enzyme; recombinant PREPL, fluorescence polarization activity-based probe; 320,000 compounds, 0.68% hits; Q4J6C6; inhibition, % at 5.96 µM; in the data active = inhibition above about 43%;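 also: 0% = enzyme with DMSO and 100% = wells lacking enzyme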
UBC13 polyUb: inhibitors of human UBC13 polyubiquitin chain formation; P61088; TR-FRET; inhibition, % at 20 µM; 330,000 compounds, 0.47% hits; AID 485273; in the data active = inhibition above about 45%, passing the limit was not always enough
Apaf-1 inh: human Apaf-1 inhibition; reconstituted apoptosome caspase-3 activity, DEVD-Rh110 fluorescence; inhibition, % at 20 µM; 330,000 compounds, 0.71% hits; active = inhibition of at least 40% at 20 µM;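 also: plate controls were DMSO wells for no effect and DEVD-CHO caspase inhibitor wells for full effect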
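System: reconstituted apoptosome with Apaf-1, cytochrome c, caspase-9, procaspase-3, dATP; Signal: Rh110 fluorescence intensity; Schedule: 30 min compound preincubation, 50 min activation, room temperature; Reagent: cytochrome c trigger plus (Z-DEVD)2-Rh110 caspase-3 substrate.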
MEKK2wt confirm: raises or lowers MEK5 binding to wildtype human MEKK2, retest | shares compounds with MEKK3 PB1 HTS | bead flow cytometry, Alexa488-MEK5 binding to MEKK2 WT; actives lie on both sides | binding response (% of control), % at 10 µM | 5,900 compounds, 2.4% hits; in the data active = binding response below about 16% or above about 210%; inactive = in between
MEKK2mut confirm: signal of MEK5 binding to mutant human MEKK2, retest | shares compounds with MEKK3 PB1 HTS | bead flow cytometry, Alexa488-MEK5 binding to MEKK2 mutant | percent response, % at 10 µM | 5,900 compounds, 2% hits; in the data active = percent response mostly above about 71%, no sharp cut-off; inactive = mostly below about 38%;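 also: higher means compound restores mutant binding toward wildtype level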
MEKK3-MEK5 inh: confirmation of inhibitors of MEK5 binding to human MEKK3; shares compounds with MEKK3 PB1 HTS; bead flow cytometry, Alexa488-MEK5 binding to MEKK3; stronger effect = lower value; binding response (% of control), % at 10 µM; 5,900 compounds, 1.8% hits; AID 1894;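 active = binding response below 72% of control, or above a set upper limit, though filed actives all read lower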;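 also: 100% = DMSO only wells and 0% = binding blocked by excess unlabeled MEK5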
Active calls of the source: *; nt = not tested or not shown; [ ] = remark or other dose.

SMILES	MEKK2mut PB1 HTS	MEKK3 PB1 HTS	MEKK2wt PB1 HTS	PREPL inh	UBC13 polyUb	Apaf-1 inh	MEKK2wt confirm	MEKK2mut confirm	MEKK3-MEK5 inh
CC1CC(=O)C2=C(C1)Nc1ccccc1SC2c1ccc(F)cc1 (centres undefined)	1	130*	106	-1	-16	18	99	2	106
O=C(C[n+]1ccccc1)N/N=C/c1cc(Br)cc(Br)c1O	-2	105	107	10	-10	7	nt	nt	nt
CCn1c(=S)[nH]c2cc(C(=O)O)ccc21	-9	102	93	1	5	-1	nt	nt	nt
c1ccc(-c2cc3c(nn2)CCc2nonc2-3)cc1	-23	72*[inhibitor]	80	-16	1	4	93	-6	88
CCCCN(C(=O)C1CCCC1)c1c(N)n(CC(C)C)c(=O)[nH]c1=O	nt	nt	nt	23	-4	-1	nt	nt	nt
O=C1N[C@@H](c2ccccc2)COC(=O)[C@@H](Cc2ccc(F)cc2)C/C=C\C[C@H]1CC(=O)N(CCO)Cc1ccccc1	nt	nt	nt	37	-9	30	nt	nt	nt
C[C@]12c3[nH]c4ccccc4c3CCN1C(=O)C(CC(=O)NCCN1CCOCC1)C[C@@H]2C(=O)N1CCOCC1 (some centres undefined)	nt	nt	nt	5	4	-6	nt	nt	nt
COc1ccc(-c2nnc(SCc3nnc(-c4cccs4)o3)n2CC2CCCO2)cc1 (centres undefined)	-2	49*[inhibitor]	91	14	-22	-2	106	5	102
O=C(/C=C/c1ccc(Br)o1)NC(c1ccccc1)c1ccccc1	1	140*	102	-5	5	16	97	-5	102
CCN(CC(=O)Nc1c(F)cccc1F)C(=O)c1cccc(S(=O)(=O)N(C)c2ccccc2)c1	nt	nt	nt	-6	-8	-2	nt	nt	nt
COc1ccc(NC(=O)Nc2cccc3c2O[C@H](CN(C)C(=O)Nc2ccc4c(c2)OCO4)[C@@H](C)CN([C@H](C)CO)C3=O)cc1	nt	nt	nt	9	7	7	nt	nt	nt
Cc1nc(-c2ccc(F)cc2)c(CC(=O)N2CCN(S(=O)(=O)c3cccc(F)c3)CC2)s1	nt	nt	nt	23	-4	10	nt	nt	nt
Cc1cc(Nc2cccc(F)c2)nc(NCc2ccccc2)n1	41	107	142*	-3	38	16	169	37	107
COC(=O)/C=C1\S/C(=N/N=C/c2ccc(Cl)cc2)NC1=O	-12	87	86	9	-76	25	nt	nt	nt
CCN(c1ccc(N=Cc2c(O)n(Cc3ccc(OC)cc3)c(=O)c3ccccc23)cc1)C(C)C	175*	56*[inhibitor]	nt	nt	nt	nt	98	-4	94
CC1(CCc2ccc3c(c2)OCO3)NCCc2c1[nH]c1ccccc21 (centres undefined)	25*	107	139	2	11	0	131	14	105
CCCN1C(=O)/C(=C\C=C2\N(CC)c3ccccc3C2(C)C)SC1=S	174*	66	186*	nt	nt	nt	82	-14	90
CN(C)S(=O)(=O)c1cccc(NC(=O)c2ccc(N3CCOCC3)c([N+](=O)[O-])c2)c1	-4	86	89	-1	-13	6	nt	nt	nt
CC(C)N1CCC2(CC1)N=C(c1ccc3c(c1)OCO3)CC(c1cc(Cl)ccc1O)N2 (centres undefined)	26*	111	138*	-5	14	27	122	8	107
CCc1ccc(-c2nc(CN3CCC(C(=O)NCc4ccc(F)cc4)CC3)c(C)o2)cc1	13	104	145*	-7	19	17	117	3	104
O=C(O)c1ccc(-c2nnc(-c3ccc([N+](=O)[O-])cc3)o2)cc1	26*	112	115	1	0	3	98	-6	93
CCN(CC(=O)N1CCOCC1)S(=O)(=O)c1cc(Cl)ccc1Cl	4	101	107	0	-4	-1	nt	nt	nt
O=C(COC(=O)c1ccc(Cl)nc1)Nc1ccc(N2CCCCC2)cc1	nt	nt	nt	-3	-19	7	nt	nt	nt
